This is an account of results in PubChem BioAssay.

Calls of active or inactive are those of the source.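 How the source made its calls, unless noted: active means duplicate-averaged activation above buffer control mean plus 5 SD of those controls; inactive means the rest.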

Potassium voltage-gated channel subfamily KQT member 1 (Homo sapiens), sequence (P51787 whole entry, looked up): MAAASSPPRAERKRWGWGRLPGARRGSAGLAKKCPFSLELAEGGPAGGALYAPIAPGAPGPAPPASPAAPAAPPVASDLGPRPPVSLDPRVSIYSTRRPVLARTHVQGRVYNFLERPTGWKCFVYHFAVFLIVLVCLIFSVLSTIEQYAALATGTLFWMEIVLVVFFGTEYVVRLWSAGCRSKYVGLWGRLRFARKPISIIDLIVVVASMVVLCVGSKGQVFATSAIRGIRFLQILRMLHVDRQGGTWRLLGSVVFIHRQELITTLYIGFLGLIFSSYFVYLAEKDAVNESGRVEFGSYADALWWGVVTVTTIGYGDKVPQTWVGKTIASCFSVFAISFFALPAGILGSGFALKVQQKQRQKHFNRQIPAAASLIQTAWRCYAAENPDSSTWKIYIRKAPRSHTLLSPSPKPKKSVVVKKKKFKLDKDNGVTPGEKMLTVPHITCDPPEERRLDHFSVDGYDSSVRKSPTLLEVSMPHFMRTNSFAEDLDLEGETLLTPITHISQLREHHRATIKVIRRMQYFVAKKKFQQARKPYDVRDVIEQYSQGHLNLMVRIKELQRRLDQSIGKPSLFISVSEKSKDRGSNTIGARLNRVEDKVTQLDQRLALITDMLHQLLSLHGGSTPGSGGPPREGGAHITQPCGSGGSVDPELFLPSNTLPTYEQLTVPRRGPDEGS

System in one test: not listed separately
Nature of the test: thallium flux activation in parental CHO cells, counter-screen for KCNQ1 potentiator project (AID 493006).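 On activation: fluorescence ratio of max minus min over baseline after K+ and Tl+ depolarization.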 The conditions noted are these: parental CHO-K1 cells, FluxOR thallium flux, at 10 µM; stronger effect = higher value. In a few lines:
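Benchmarks – buffer and R-L3 controls · Assay system – untransfected host CHO-K1 cells with FluxOR thallium dye · Measure – fluorescence change ratio scaled 0% buffer, 100% R-L3 · Technique – kinetic thallium-flux fluorescence · Timing – overnight 37 °C plating, 90 min RT dye, 20 min compound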
As to `CCn1c2ccccc2c2cc(NC(=O)CNC)ccc21`, the result was inactive.
Regarding `CCC1(C)Cc2c(sc3[nH]c(=S)n(Cc4ccccc4)c(=O)c23)CO1` (stereo not drawn), the activation was 294% (active).
The same measure, in the same setting: as for `CCn1c(O)c(N=NC2=NC(=O)CS2)c2cc(C)ccc21`, the figure is 244% (active).
Same read-out and setting: as for `CCn1c(=S)[nH]c2sc3c(c2c1=O)CCCCC3`, the figure is 516% (active).
Turning to `CCn1cc(CN2CCC(C(=O)Nc3cccc(-c4cccc(Cl)c4)c3)CC2)cn1`, the result was inactive.
For `Cc1cccc(NC(=S)NC(=O)c2ccc(Br)o2)c1`, the activation is 204% (active).
For the molecule `CS(=O)(=O)c1sc(C(=O)NC(=S)Nc2ccc(OC(F)(F)F)cc2)c2c1C=CCC2`, the outcome was inactive.
`CCOC(=O)c1sc(=S)n2c1[nH]c(=O)c1ccc(C(=O)OC)cc12`: the activation is 383% (active).
`CCOC(=O)c1c(NC(=S)NC)sc2c1CCCC2`: the activation is 318% (active).
The same measure, in the same setting: as for `Oc1c(Cl)cc(Cl)cc1/C=N/c1ncn[nH]1`, the figure is 232% (active).
The same measure, in the same setting: as for `CCc1ccc(NC(=O)C(=O)NNC(=O)c2cccs2)cc1`, the figure is 360% (active).
Turning to `CC1=C/C(=N\OS(=O)(=O)c2ccccc2)C=CC1=O`, the result was inactive.
Still for that read-out and setting: as for `Cc1[nH][nH]c(=O)c1C(c1ccc(-c2ccc(Cl)cc2)o1)c1c(C)[nH][nH]c1=O`, the entry is “inactive”.
In the case of `Cc1ccc(/C=N/NC(=O)c2cc3ccccc3cc2O)o1`, the activation was 482% (active).

A further test addresses Potassium voltage-gated channel subfamily KQT member 1 (Homo sapiens) (UniProt P51787). Nature of the test: KCNQ1 potassium channel potentiators, confirmation, FluxOR thallium flux, CHO cells, duplicates (AID 493007;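 active means potentiation averaged over duplicate wells exceeding buffer-only control mean by more than 3 SD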;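 on outcome: cells depolarized by a potassium plus thallium sulfate stimulus after compound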). Conditions: KCNQ1 cell line, FluxOR thallium flux fluorescence, at 10 µM; stronger effect = higher value, % of reference activator effect, buffer zero. An outline of the steps: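 Material: CHO cells stably expressing the KCNQ1 potassium channel / Times: dye 90 min then compound 20 min, both at room temperature / Detection: kinetic thallium influx fluorescence with FluxOR dye, 10 s baseline, 110 s post-stimulus / Benchmarks: buffer-only wells as 0% and R-L3 activator as 100% / Replicates: each compound tested in duplicate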
`CCn1c2ccccc2c2cc(NC(=O)CNC)ccc21`: the result was inactive.
As to `CCC1(C)Cc2c(sc3[nH]c(=S)n(Cc4ccccc4)c(=O)c23)CO1` (stereo not drawn), the potentiation is 190% (active).
Still for that read-out and setting: as for `CCn1c(O)c(N=NC2=NC(=O)CS2)c2cc(C)ccc21`, the figure is 112% (active); as for `CCn1c(=S)[nH]c2sc3c(c2c1=O)CCCCC3`, 258% (active).
Regarding `CCn1cc(CN2CCC(C(=O)Nc3cccc(-c4cccc(Cl)c4)c3)CC2)cn1`, the result was inactive.
For the molecule `Cc1cccc(NC(=S)NC(=O)c2ccc(Br)o2)c1`, the potentiation was 72% (active).
Regarding `CS(=O)(=O)c1sc(C(=O)NC(=S)Nc2ccc(OC(F)(F)F)cc2)c2c1C=CCC2`, the potentiation was 92% (active).
Same read-out and setting: as for `CCOC(=O)c1sc(=S)n2c1[nH]c(=O)c1ccc(C(=O)OC)cc12`, the figure is 108% (active).
Same read-out and setting: as for `CCOC(=O)c1c(NC(=S)NC)sc2c1CCCC2`, the figure is 73% (active).
Still for that read-out and setting: as for `Oc1c(Cl)cc(Cl)cc1/C=N/c1ncn[nH]1`, the figure is 41.5% (active); as for `CCc1ccc(NC(=O)C(=O)NNC(=O)c2cccs2)cc1`, 159% (active).
In the case of `CC1=C/C(=N\OS(=O)(=O)c2ccccc2)C=CC1=O`, the result was inactive.
In the case of `Cc1[nH][nH]c(=O)c1C(c1ccc(-c2ccc(Cl)cc2)o1)c1c(C)[nH][nH]c1=O`, the potentiation is 27.5% (active).
On the same count and under the same terms, as for `Cc1ccc(/C=N/NC(=O)c2cc3ccccc3cc2O)o1`, the figure is 140% (active).
